Assay results: ChEMBL document CHEMBL4811251 (Eur J Med Chem, 2021)

Assays:
A2780 = assay: Antiproliferative activity against human A2780 cells assessed as growth inhibition incubated for 72 hrs by MTT assay; type: functional
CDK8/Cyclin C = CDK8/Cyclin C (Homo sapiens, UniProt P49336); assay: Inhibition of CDK8/Cyclin C (unknown origin) using RBER-CHKtide as substrate in presence of [33P]gammaATP incubated for 60 mins by microplate scintillation counter analysis
[1] = target: T1, Macrophage colony-stimulating factor 1 receptor (Homo sapiens, UniProt P07333); assay: Inhibition of human FMS using KKKSPGEYVNIEFG as substrate incubated for 40 mins in presence of [gamma-33ATP] by scintillation counting based radiometry assay
T1 sequence (P07333 whole entry): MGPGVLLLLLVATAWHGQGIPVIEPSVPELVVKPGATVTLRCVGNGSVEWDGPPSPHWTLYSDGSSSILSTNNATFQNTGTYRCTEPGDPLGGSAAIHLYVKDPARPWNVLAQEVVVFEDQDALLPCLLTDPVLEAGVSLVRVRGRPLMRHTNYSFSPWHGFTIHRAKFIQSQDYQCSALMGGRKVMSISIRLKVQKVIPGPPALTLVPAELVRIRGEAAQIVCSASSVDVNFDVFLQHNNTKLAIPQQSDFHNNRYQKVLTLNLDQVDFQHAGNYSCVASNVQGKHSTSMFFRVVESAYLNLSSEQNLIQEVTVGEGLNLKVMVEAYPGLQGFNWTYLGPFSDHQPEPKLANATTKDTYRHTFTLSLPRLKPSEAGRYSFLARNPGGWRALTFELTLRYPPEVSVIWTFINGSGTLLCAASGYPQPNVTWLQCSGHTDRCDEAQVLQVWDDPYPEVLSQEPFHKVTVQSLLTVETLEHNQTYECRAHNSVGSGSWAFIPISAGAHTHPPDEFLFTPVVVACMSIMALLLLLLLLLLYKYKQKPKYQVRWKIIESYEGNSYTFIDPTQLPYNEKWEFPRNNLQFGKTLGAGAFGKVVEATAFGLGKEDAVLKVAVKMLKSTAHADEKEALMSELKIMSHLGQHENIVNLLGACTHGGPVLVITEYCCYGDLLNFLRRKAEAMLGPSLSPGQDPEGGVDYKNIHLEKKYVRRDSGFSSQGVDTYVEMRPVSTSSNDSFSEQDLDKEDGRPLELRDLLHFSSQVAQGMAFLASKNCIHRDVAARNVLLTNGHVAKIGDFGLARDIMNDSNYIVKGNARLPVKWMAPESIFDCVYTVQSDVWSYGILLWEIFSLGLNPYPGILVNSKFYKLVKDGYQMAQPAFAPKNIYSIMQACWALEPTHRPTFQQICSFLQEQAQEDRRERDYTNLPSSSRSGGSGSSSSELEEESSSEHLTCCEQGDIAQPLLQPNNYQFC

[2] = Half life in BALB/c mouse at 2 mg/kg, iv measured upto 24 hrs by LC/MS/MS analysis; type: ADME, organism-based; details: in vivo
[3] = Clearance in Sprague-Dawley rat at 5 mg/kg, iv measured upto 24 hrs by LC/MS/MS analysis; type: ADME, organism-based; details: in vivo
[4] = Half life in Sprague-Dawley rat at 5 mg/kg, iv measured upto 24 hrs by LC/MS/MS analysis; type: ADME, organism-based; details: in vivo
[5] = AUC in BALB/c mouse at 2 mg/kg, iv measured upto 24 hrs by LC/MS/MS analysis; type: ADME, organism-based; parameters: route intravenous, dose 2 mg/kg, time <=24; details: in vivo
[6] = Tmax in Sprague-Dawley rat at 20 mg/kg, po measured upto 24 hrs by LC/MS/MS analysis; type: ADME, organism-based; details: in vivo
[7] = target: T2, Receptor-type tyrosine-protein kinase FLT3 (Homo sapiens, UniProt P36888); assay: Inhibition of human FLT3 using EAIYAAPFAKKK as substrate incubated for 40 mins in presence of [gamma-33ATP] by scintillation counting based radiometry assay
T2 sequence (P36888 whole entry): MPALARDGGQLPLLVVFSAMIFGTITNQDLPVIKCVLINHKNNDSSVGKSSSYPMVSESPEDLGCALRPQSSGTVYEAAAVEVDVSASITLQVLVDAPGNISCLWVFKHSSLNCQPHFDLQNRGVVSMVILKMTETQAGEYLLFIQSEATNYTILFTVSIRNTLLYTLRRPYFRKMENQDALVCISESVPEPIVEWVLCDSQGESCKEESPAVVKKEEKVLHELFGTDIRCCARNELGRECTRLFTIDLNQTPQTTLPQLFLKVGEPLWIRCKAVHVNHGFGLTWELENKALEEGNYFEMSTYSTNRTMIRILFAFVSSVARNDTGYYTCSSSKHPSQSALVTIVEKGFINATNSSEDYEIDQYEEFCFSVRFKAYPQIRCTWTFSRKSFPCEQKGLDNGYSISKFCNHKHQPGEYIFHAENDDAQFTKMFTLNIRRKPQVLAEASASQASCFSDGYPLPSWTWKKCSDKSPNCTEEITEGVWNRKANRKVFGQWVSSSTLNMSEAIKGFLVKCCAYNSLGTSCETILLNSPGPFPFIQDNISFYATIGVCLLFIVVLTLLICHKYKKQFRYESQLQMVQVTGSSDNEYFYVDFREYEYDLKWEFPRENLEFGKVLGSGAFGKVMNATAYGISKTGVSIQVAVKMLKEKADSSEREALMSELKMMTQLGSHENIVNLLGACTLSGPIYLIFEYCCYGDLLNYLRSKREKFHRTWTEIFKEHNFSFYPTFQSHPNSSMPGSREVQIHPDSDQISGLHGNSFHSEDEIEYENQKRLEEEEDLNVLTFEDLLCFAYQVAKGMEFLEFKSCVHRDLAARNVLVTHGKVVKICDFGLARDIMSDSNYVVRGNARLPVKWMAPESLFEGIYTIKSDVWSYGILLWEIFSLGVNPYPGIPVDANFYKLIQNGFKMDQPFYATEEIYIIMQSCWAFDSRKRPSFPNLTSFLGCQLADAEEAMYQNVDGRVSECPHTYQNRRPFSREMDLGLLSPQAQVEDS

[8] = Oral bioavailability in BALB/c mouse at 10 mg/kg measured upto 24 hrs by LC/MS/MS analysis; type: ADME, organism-based; details: in vivo
[9] = AUC in Sprague-Dawley rat at 5 mg/kg, iv measured upto 24 hrs by LC/MS/MS analysis; type: ADME, organism-based; parameters: route intravenous, dose 5 mg/kg, time <=24; details: in vivo
[10] = AUC in Sprague-Dawley rat at 20 mg/kg, po measured upto 24 hrs by LC/MS/MS analysis; type: ADME, organism-based; parameters: route oral, dose 20 mg/kg, time <=24; details: in vivo
MV4-11 [11] = assay: Induction of apoptosis in human MV4-11 cells assessed as early apoptotic cells at 10 uM after 72 hrs by Annexin V FITC/PI staining based flow cytometry analysis (reference value: 2.73%); type: functional
[12] = target: CDK9/cyclin T1 (Homo sapiens) (UniProt O60563+P50750); assay: Inhibition of CDK9/Cyclin T1 (unknown origin) assessed as residual activity at 1 uM relative to control; type: protein-complex assay
[13] = target: T1, Macrophage colony-stimulating factor 1 receptor; assay: Inhibition of human CSF1R at 1 uM using KKKSPGEYVNIEFG as substrate incubated for 40 mins in presence of [gamma-33ATP] by scintillation counting based radiometry assay relative to control
MV4-11 [14] = assay: Induction of apoptosis in human MV4-11 cells assessed as necrotic cells at 10 uM after 72 hrs by Annexin V FITC/PI staining based flow cytometry analysis (reference value: 0.23%); type: functional
[15] = Dissociation constant, pKa of the compound by fast UV-spectrometric titration method; type: physicochemical
MV4-11 [16] = assay: Induction of cell cylce arrest in human MV4-11 cells assessed as accumulation of cells at G2 phase at 10 uM after 72 hrs by RNase A/propidium iodide staining based flow cytometry (reference value: 12.61%); type: functional
How it was run: (§1)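 MV4-11 cells were seeded at 8 × 10⁴, held overnight at 37 °C with 5% CO2, then treated 72 h at 3 or 10 µM against a DMSO diluent control. Pellets were fixed in 70% ethanol on ice for 15 min, then stained 1 h at room temperature with PI, 0.1 mg/mL RNase A and 0.05% Triton X-100. Sub-G1, G1, S and G2/M fractions were read by flow cytometry.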

[17] = Clearance in BALB/c mouse at 2 mg/kg, iv measured upto 24 hrs by LC/MS/MS analysis; type: ADME, organism-based; details: in vivo
[18] = Cmax in BALB/c mouse at 10 mg/kg, po measured upto 24 hrs by LC/MS/MS analysis; type: ADME, organism-based; parameters: route oral, dose 10 mg/kg, time <=24; details: in vivo
[19] = Cmax in Sprague-Dawley rat at 5 mg/kg, iv measured upto 24 hrs by LC/MS/MS analysis; type: ADME, organism-based; parameters: route intravenous, dose 5 mg/kg, time <=24; details: in vivo
MV4-11 [20] = assay: Induction of cell cylce arrest in human MV4-11 cells assessed as accumulation of cells at G2 phase at 3 uM after 72 hrs by RNase A/propidium iodide staining based flow cytometry (reference value: 12.61%); type: functional; how it was run: as §1

Sequence of CDK8/Cyclin C (P49336 whole entry): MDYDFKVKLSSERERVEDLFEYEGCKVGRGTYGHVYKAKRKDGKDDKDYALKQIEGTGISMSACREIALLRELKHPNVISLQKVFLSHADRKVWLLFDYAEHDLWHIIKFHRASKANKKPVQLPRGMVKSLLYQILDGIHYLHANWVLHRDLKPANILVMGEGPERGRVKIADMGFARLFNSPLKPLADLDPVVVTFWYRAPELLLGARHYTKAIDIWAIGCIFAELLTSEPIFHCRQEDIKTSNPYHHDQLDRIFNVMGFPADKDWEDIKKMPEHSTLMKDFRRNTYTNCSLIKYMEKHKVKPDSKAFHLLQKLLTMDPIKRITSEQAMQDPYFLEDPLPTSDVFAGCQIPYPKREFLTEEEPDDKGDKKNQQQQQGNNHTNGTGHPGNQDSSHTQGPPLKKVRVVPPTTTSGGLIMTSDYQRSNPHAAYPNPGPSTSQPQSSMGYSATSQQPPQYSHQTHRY
Sequence of CDK8/Cyclin C (P24863 whole entry, further chain): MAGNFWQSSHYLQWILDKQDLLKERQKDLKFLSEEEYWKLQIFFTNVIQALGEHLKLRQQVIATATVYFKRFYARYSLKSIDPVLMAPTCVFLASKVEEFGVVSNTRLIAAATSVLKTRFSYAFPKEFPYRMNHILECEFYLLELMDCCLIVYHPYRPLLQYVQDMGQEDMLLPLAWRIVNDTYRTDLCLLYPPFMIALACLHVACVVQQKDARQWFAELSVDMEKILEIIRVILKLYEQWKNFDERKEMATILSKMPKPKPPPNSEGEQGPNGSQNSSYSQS

GI50 (A2780): 5310 nM
Ki (CDK8/Cyclin C): 9 nM
Ki [1]: 166 nM
half-life [2]: 0.37 h
clearance [3]: 23.8 mL/min/kg
half-life [4]: 1.45 h
AUC at 24 h [5]: 1.55 µM·h
Tmax [6]: 4 h
Ki [7]: 242 nM
bioavailability [8]: 33%
AUC at 24 h [9]: 8.92 µM·h
AUC at 24 h [10]: 25.1 µM·h
Activity [12]: 61%
inhibition [13]: > 50%
pKa [15]: 5.27
clearance [17]: 54.2 mL/min/kg
Cmax [18]: 2.23 µM
Cmax [19]: 9.36 µM
Compound: Nc1ncc(-c2cc3ccccc3o2)c(N2CCC3(CCNC3=O)CC2)c1Cl
Activity (MV4-11 [11]): 1.96%
Activity (MV4-11 [14]): 0.59%
Activity (MV4-11 [16]): 1.83%
Activity (MV4-11 [20]): 8.11%
